This passage reports MBC, inhibition zone (IZ) and MIC results from ChEMBL document CHEMBL4346672, “Antimicrobial and KPC/AmpC inhibitory activity of functionalized benzosiloxaboroles” (Eur J Med Chem, 2019).

One assay concerns Enterococcus faecium. The assay can be described thus: Bactericidal activity against Enterococcus faecium ATCC 6057 measured after 18 hrs by CLSI broth dilution method. The assay is classed as functional. The settings on record: ATCC 6057, 18 h. Summed up: (§1)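 Strains stored at -80 °C and subcultured twice on tryptic soy agar before testing. Compounds dissolved in DMSO. […] MBC then determined per CLSI recommendations.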
A general note: In broth dilution the organism is exposed to a series of concentrations in liquid medium.

The subject of assay [1] is Klebsiella pneumoniae ATCC BAA-1705. Nature of the assay: Inhibition of beta lactamase KPC in Klebsiella pneumoniae ATCC BAA 1705 assessed as potentiation of meropenem-induced antibacterial activity by measuring diameter of zone inhibition at 0.3 mg incubated for 18 hrs in presence of 10 ug meropenem by CLSI disc diffusion method (Rvb=[…] mm). (In agar diffusion tests the substance spreads into inoculated agar from a disc or well.)

For a further assay, the system named is Pseudomonas aeruginosa. Nature of the assay: Inhibition of beta lactamase VIM in Pseudomonas aeruginosa 698 assessed as potentiation of ceftazidime-induced antibacterial activity by measuring ceftazidime MIC at 16 mg/L incubated for 18 hrs by broth dilution method (reference value: […] mg/L).
In assay [2] the test system is Escherichia coli. The assay can be described thus: Inhibition of beta lactamase CMY-2 in Escherichia coli 77 assessed as potentiation of ceftazidime-induced antibacterial activity by measuring ceftazidime MIC at 16 mg/L incubated for 18 hrs by broth dilution method (reference value: […] mg/L).
Assay [3] has as its system Escherichia coli. The assay can be described thus: Inhibition of beta lactamase KPC-3 in Escherichia coli 82 TR assessed as potentiation of meropenem-induced antibacterial activity by measuring meropenem MIC at 16 mg/L incubated for 18 hrs by broth dilution method (reference value: 2 mg/L).
The next assay relates to Burkholderia cepacia. The assay can be described thus: Bactericidal activity against Burkholderia cepacia ATCC 25416 measured after 18 hrs by CLSI broth dilution method. Format: functional. The following applies: ATCC 25416, 18 h. Summed up: as §1
Assay [4] relates to Bordetella bronchiseptica. The assay can be described thus: Bactericidal activity against Bordetella bronchiseptica ATCC 4617 measured after 18 hrs by CLSI broth dilution method. Format: functional. The settings on record: ATCC 4617, 18 h. The method in brief:
as §1

SMILES strings stand for the structures. Converted amounts (≈) assume the structure as drawn.

`C[Si]1(C)OB(O)c2ccc(C(F)(F)F)cc21`: the MBC (as a rule, the lowest tested concentration that kills the bacteria rather than only halting them) against Enterococcus faecium amounted to 50 µg/mL (≈ 203 µM).
On to `C[Si]1(C)OB(O)c2c(F)c(F)c(F)c(F)c21`, for which the inhibition zone (IZ) in assay [1] is 13 mm. Moreover, the MIC worked out at 64 µg/mL with Pseudomonas aeruginosa, 16 µg/mL in the assay with Escherichia coli [2] and 2 µg/mL in the assay with Escherichia coli [3].
For `C[Si]1(C)OB(O)c2c(F)c3c(c(F)c21)B(O)OC3`, the minimal bactericidal concentration (MBC) with Burkholderia cepacia worked out at 100 µg/mL (≈ 371 µM); in assay [4], 400 µg/mL (≈ 1480 µM). Further, the inhibition zone (IZ) in assay [1] stood at 12 mm. The MIC in the assay with Pseudomonas aeruginosa came out at 64 µg/mL; in the assay with Escherichia coli [2], 32 µg/mL; with Escherichia coli [3], 2 µg/mL.
As to `C[Si]1(C)OB(O)c2cc3c(c(F)c21)COB3O`, in assay [1], the inhibition zone (IZ) worked out at 12 mm. Besides, the MIC worked out at 64 µg/mL in the assay on Pseudomonas aeruginosa, 16 µg/mL with Escherichia coli [2] and 1 µg/mL in the assay with Escherichia coli [3].
In the same order, the values of `C[Si]1(C)OB(O)c2ccc(F)c(F)c21` are 14 mm, 64 µg/mL, 16 µg/mL and 2 µg/mL.
As for `C[Si]1(C)OB(O)c2ccc(B(O)O)cc21`, the minimum bactericidal concentration (MBC) with Enterococcus faecium came to 400 µg/mL (≈ 1800 µM). Besides, in assay [1], the inhibition zone (IZ) was 18 mm. The MIC turned out to be 64 µg/mL in the assay on Pseudomonas aeruginosa, 8 µg/mL in the assay on Escherichia coli [2] and 0.25 µg/mL in the assay on Escherichia coli [3].
